Screening results: PubChem BioAssay, several laboratories
EphB4 antag: EphB4-ephrin-B2 interaction antagonism | P54760 | EphB4 LBD / TNYL-RAW-Alexa532 peptide, fluorescence polarization | inhibition, % at 7 µM | actives 0.15% (n = 97,000);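 active = inhibition above the screen-wide mean inhibition plus 3 SD, cut at about 15% in these data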;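 also: 0% = DMSO wells and 100% = excess unlabeled TNYL-RAW peptide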
PLK1 kinase inh: PLK1 (human) kinase inhibition | inhibition, % at 10 µM | recombinant PLK1 kinase, TR-FRET peptide phosphorylation | P53350 | actives 0.53% (n = 97,000);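 active = inhibition of 50% or more in the single-concentration screen; inactive = inhibition below 50%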;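 also: 0% = DMSO max control and 100% = H-89 dihydrochloride min control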
Plk1 PBD FP: inhibitors of human Plk1 polo box domain binding. P53350. Plk1 PBD phosphopeptide binding, fluorescence polarization. inhibition, %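 (tested at about 20 µM)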. actives 0.13% (n = 97,000); in the data active = inhibition above about 34%, passing the limit was not always enough
HIV Rev-RRE inh: disrupts HIV-1 Rev binding to RRE RNA; P05866; Rev peptide-RRE RNA binding, FRET; inhibition, % at 8 µM; actives 0.79% (n = 97,000); AID 704;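 active = inhibition above the screen-wide mean plus 3 SD, cut at about 35% in these data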;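 also: 0% = median DMSO wells and 100% = median Neomycin B control wells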
Target sequence (P05866 whole entry, looked up): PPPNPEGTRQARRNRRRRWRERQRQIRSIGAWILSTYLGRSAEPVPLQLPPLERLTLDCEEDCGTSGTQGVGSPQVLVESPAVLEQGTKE
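Probe or stimulus: fluorescein-Rev peptide as binding partner; assay system: Cy5-tagged RRE RNA duplex with fluorescein-tagged Rev peptide; timing: 5 min compound–RNA preincubation, then 15 min with peptide, 25 °C; medium: HEPES pH 7.5 buffer with KCl, MgCl2, NaCl and EDTA; signal: fluorescein-to-Cy5 FRET, 480 nm excitation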
LYP inh 2: inhibitors of human LYP (PTPN22) phosphatase. inhibition, % at 2 µM. Q9Y2R2. recombinant LYP catalytic domain, DiFMUP fluorescence. AID 640. actives 0.21% (n = 96,000);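 active = inhibition at 2 µM at or above a set limit, the screen mean plus 3 SD, cut at about 24% in these data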;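 also: 0% = DMSO with enzyme and 100% = enzyme fully blocked by orthovanadate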
PTPN22 act: activators of human LYP (PTPN22) phosphatase; Q9Y2R2; recombinant LYP, DiFMUP fluorescence; 0 = plate median, 100 = signal doubled; activation, % at 2 µM; actives 0.11% (n = 96,000); AID 697;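 active = activation at 2 µM above a set limit, the mean plus 5 SD, cut at about 37% in these data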
Starred values were filed as active, the others as inactive; · = not tested or not shown; [ ] = dose if it differs, or a comment. This is a sample that favours compounds with a hit; in the whole collection about 1.8% have one here.

SMILES	EphB4 antag	PLK1 kinase inh	Plk1 PBD FP	HIV Rev-RRE inh	LYP inh 2	PTPN22 act
Cc1nnc(NC(=O)CSCc2ccccc2)s1	1	-12	17	8	-36	35
COc1ccc(Nc2nc(C)cc(C)c2C(N)=O)c(OC)c1	4	-10	8	6	-4	3
C/C(N)=C(/C#N)C(=O)CSc1nnnn1-c1ccc(C)cc1	-12	-3	-35	-2	2	-4
COc1cccc(C2C3CN(C)CC=C3C(C#N)=C(N)C2(C#N)C#N)c1OC (stereo not drawn)	1	-13	21	85*[fluorescence artefact?]	-6	4
COc1cc(OC)cc(-c2nc3nc(C)c(CCC(=O)O)c(C)n3n2)c1	3	-8	-29	7	-4	1
Cc1ccc(C(=O)/C=C/c2ccccc2)o1	4	-14	-12	80*	-7	10
CCN(CC)C(=O)c1c2c(nc3ccccc13)-c1ccccc1CC2	-6	-8	11	4	2	-4
CCNc1ccccc(C(=O)/C=C/c2ccc3c(c2)OCO3)c1=O	-2	8	7	55*	-30	30
COC(=O)c1ccc(-c2sc3nc(N4CCOCC4)c4c(c3c2N)CCCC4)o1	-1	-5	-34	85*	-6	2
Cc1ccc(-n2c(N)c(C(=O)NCc3cccnc3)sc2=S)cc1	-3	-8	12	-6	1	2
COC(=O)c1cc(NC(=O)c2ccccc2)c(=O)oc1C/C=N\OCc1ccc(Cl)cc1Cl	-3	-4	-8	48*	8	-7
CCSc1ncc(/C=N/Nc2ccc([N+](=O)[O-])cc2)n1C	-1	-14	4	66*[fluorescence artefact?]	4	-2
COc1ccccc1-c1c(C#N)c(SCC(=O)N2CCCC2)nc(C)c1C(N)=O	1	5	-21	2	-4	3
Cc1ccc(CC(=O)Nc2ccccc2N2CCOCC2)cc1C	2	0	-12	19	12	-12
COc1ccc(C2C=C(c3ccccc3)Nc3nc(CCCO)nn32)cc1 (stereo not drawn)	-3	-28	-27	40*	-1	5
Cc1cccnc1Nc1nc(-c2ccc(O)cc2O)cs1	4	10	15	-5	-9	7
CSc1nnnn1-c1ccc(C(=O)O)cc1	-3	-14	-30	6	3	-1
CC1CCCCN1CCNC(=O)c1cnn2ccccc12 (stereo not drawn)	-2	69*	-4	5	·	·
Cc1ccc(NC(=O)CCn2cnc3cc(C)c(C)cc32)cc1	-2	-6	-14	3	-17	11
CCOC(=O)CCSc1nc(C)cc(C(F)(F)F)c1C#N	5	-4	-27	80*	-10	10
CCOC(=O)NC1(NC2CCCCC2)Oc2ccccc2O1	4	-12	11	2	-2	-1
O=C(CC1Nc2ccccc2NC1=O)NCCc1ccccc1 (stereo not drawn)	5	-6	10	6	7	-4
CSC1=NC2C(N1)N(C)C(=O)N2C (stereo not drawn)	6	-2	5	6	2	0
O=C(COC(=O)c1cccnc1)Nc1ccccc1	-5	-5	-1	5	-7	7
Cc1cc(C)c(S(=O)(=O)c2ccccc2)c(OC(=O)c2cc(F)c(F)cc2Cl)n1	1	-12	-19	8	10	-12
SMILES	EphB4 antag	PLK1 kinase inh	Plk1 PBD FP	HIV Rev-RRE inh	LYP inh 2	PTPN22 act
O=c1c2c(nc3cc(-c4ccc(F)cc4)[nH]n13)CCCC2	-2	1	5	3	-4	2
Cc1ccc(NC(=O)CN2C(=O)S/C(=C\c3ccc(-c4cccc(C(=O)O)c4C)o3)C2=O)cc1	-2	5	13	7	56*	-54
O=C(Cc1sc(-c2ccccc2Cl)nc1-c1ccccc1)Nc1ccc(F)cc1	-1	-3	14	16	0	-1
Cc1ccc(C(=O)C[n+]2cccc3ccccc32)cc1	-4	-9	-24	34	24	-22
CCN(CC)c1ccc2cc(-c3nc4ccccc4n3C)c(=O)oc2c1	0	-36	-11	132*[fluorescence artefact?]	5	-6
CN1CCC2(CC1)C1CN(C)CC=C1C(C#N)=C(N)C2(C#N)C#N (stereo not drawn)	0	9	-8	74*	7	-9
Cc1cc(C)nc(SCC(=O)Oc2ccc3oc(=O)cc(C)c3c2)n1	-11	-13	2	7	-8	6
CCc1ccccc1N1CC23C=CC(O2)C(C(=O)OC)C3C1=O (stereo not drawn)	5	57*	10	12	·	·
CCOC(=O)N1CCN(S(=O)(=O)c2ccc3c(c2)oc(=O)n3C)CC1	3	-8	-13	41*	-7	4
CC(=O)OC(C(=O)Nc1ccccc1C)C(OC(C)=O)C(OC(C)=O)C(OC(C)=O)C(=O)Nc1ccccc1C (stereo not drawn)	3	-12	-10	7	6	-5
CN1CC=C2C(C#N)=C(N)C(C#N)(C#N)[C@H](c3cccs3)[C@H]2C1	1	2	-8	58*	-9	1
CC(C)Oc1ccccc1C1CC(=O)Nc2c1c(=O)n(C)c(=O)n2C (stereo not drawn)	-5	-7	-23	0	0	-1
Cc1nnc(N2C(=O)C(O)=C(C(=O)c3ccco3)C2c2ccc(C(C)(C)C)cc2)s1 (stereo not drawn)	-3	-1	-23	92*[fluorescence artefact?]	-7	2
CCN(CC)CCN(C(=O)Cn1nnc(-c2ccc(OC)c(OC)c2)n1)C(C(=O)NC1CCCC1)c1ccc(F)cc1 (stereo not drawn)	4	-15	3	0	5	-5
CCOc1ccc(-c2csc(N)c2C(=O)OC)cc1	-1	-4	15	0	30*	-29
CC(C)c1ccc(C2C3CSCC=C3C(C#N)=C(N)C2(C#N)C#N)cc1 (stereo not drawn)	-4	18	-42	22	5	-3
Cn1c(C(=O)OC(C(=O)NCc2ccco2)c2ccncc2)cc2sccc21 (stereo not drawn)	-2	-6	-2	4	0	2
CCCCn1c(=S)[nH]c2c(oc3ccc(Cl)cc32)c1=O	-2	-5	-13	5	1	-3
COc1cc(/C=N\Nc2ccc([N+](=O)[O-])cc2)ccc1OCC(=O)Nc1ccc(C)c(C)c1	3	-21	-18	76*[fluorescence artefact?]	10	-6
Cn1c(-c2c(N)n(C3CCCC3)c3nc4ccccc4nc23)nc2ccccc21	-4	-17	-3	58*	-1	0
CCSc1nc2cc(C(=O)OC)ccc2c(=O)n1CC	7	-9	-15	15	-5	1
COc1cc(CNCc2ccccn2)ccc1OCc1cccc(Cl)c1	3	-16	2	2	-9	6
Cc1ccc(-n2nc(C(=O)NCc3ccc(C)o3)c3c4ccccc4n(C)c3c2=O)cc1	-6	-10	-19	-5	3	-3
